The source made the active and inactive calls. The rule behind the calls is not given here.
Assays:
[1] = tested on: Mus musculus; test: Antiinflammatory activity in DSS- induced C57BL/6 mouse colitis model assessed as body weight at 5 mg/kg, ip after 10 days (reference value: 15.69 +/- 0.65 g); type: functional
How it was run: (§1)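 Female C57BL/6 mice, 6–8 weeks, randomized into five groups. Colitis induced by 2.5% w/v DSS in drinking water for 5 days, then 5 days of normal water. Test agent given ip at 5 or 10 mg/kg, or 5-ASA ig at 50 mg/kg, until study end. Controls were water plus vehicle and DSS plus vehicle. Body weight recorded daily; colon length taken at sacrifice on day 10. Mean ± SD, n = 10.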

[2] = tested on: Mus musculus; test: Antiinflammatory activity in DSS- induced C57BL/6 mouse colitis model assessed as body weight at 10 mg/kg, ip after 10 days (reference value: 15.69 +/- 0.65 g); type: functional; how it was run: as §1
[3] = tested on: Mus musculus; test: Antiinflammatory activity in DSS- induced C57BL/6 mouse colitis model assessed as colon length at 5 mg/kg, ip after 10 days (reference value: 45.68 +/- 1.34 mm); type: functional; how it was run: as §1
[4] = tested on: Mus musculus; test: Antiinflammatory activity in DSS- induced C57BL/6 mouse colitis model assessed as colon length at 10 mg/kg, ip after 10 days (reference value: 45.68 +/- 1.34 mm); type: functional; how it was run: as §1
[5] = tested on: Mus musculus; test: Antiinflammatory activity in DSS- induced C57BL/6 mouse colon colitis model assessed as cellular infiltration of mononuclear macrophages/neutrophils at 10 mg/kg, ip after 24 hrs by hematoxylin/eosin staining based assay; type: functional, organism-based
How it was run: (§2)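 Colitis induced in female C57BL/6 mice as 2.5% DSS in drinking water for 5 days, then 5 days of water. Dosing ip or 5-ASA ig until sacrifice at day 10. Colons fixed in 10% buffered formalin (pH 7.4) for at least 24 h. Sections scored for cellular infiltration, mucosal lesion and crypt damage to give a histologic score.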

[6] = tested on: Mus musculus; test: Antiinflammatory activity in DSS- induced C57BL/6 mouse colon colitis model assessed as mucosal/submucosal lesion at 10 mg/kg, ip after 24 hrs by hematoxylin/eosin staining based assay; type: functional, organism-based; how it was run: as §2
[7] = tested on: Mus musculus; test: Antiinflammatory activity in DSS- induced C57BL/6 mouse colon colitis model assessed as degeneration/necrosis of crypt cells at 10 mg/kg, ip after 24 hrs by hematoxylin/eosin staining based assay; type: functional, organism-based; how it was run: as §2
[8] = tested on: Mus musculus; test: Antiinflammatory activity in DSS- induced C57BL/6 mouse colon colitis model assessed as inhibition of IL6 expression at 5 to 10 mg/kg, ip after 24 hrs by hematoxylin staining based assay; type: functional, organism-based
How it was run: (§3)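 Colons come from the same DSS model, fixed in 10% buffered formalin for at least 24 h. Paraffin sections were deparaffinized. Antigen was retrieved in 10 mM sodium citrate with 0.1% Tween 20 at 100 °C for 20 min. Primary antibody was applied in PBS with 5% BSA and 10% goat serum, then HRP polymer at room temperature for 30 min. Detection was DAB with hematoxylin counterstain. IL-6 and COX-2 positive labeling was counted automatically. Mean ± SD.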

[9] = tested on: Mus musculus; test: Antiinflammatory activity in DSS- induced C57BL/6 mouse colon colitis model assessed as inhibition of COX2 expression at 5 to 10 mg/kg, ip after 24 hrs by hematoxylin staining based assay; type: functional, organism-based; how it was run: as §3
[10] = biological target: Sphingosine kinase 1 (Homo sapiens, UniProt Q9NYA1); test: Inhibition of GST-tagged full length human recombinant SPHK1 expressed in baculovirus using sphingosine as substrate preincubated for 10 mins measured after 1 hr by ADP-quest assay
Sphingosine kinase 1, sequence (Q9NYA1 whole entry): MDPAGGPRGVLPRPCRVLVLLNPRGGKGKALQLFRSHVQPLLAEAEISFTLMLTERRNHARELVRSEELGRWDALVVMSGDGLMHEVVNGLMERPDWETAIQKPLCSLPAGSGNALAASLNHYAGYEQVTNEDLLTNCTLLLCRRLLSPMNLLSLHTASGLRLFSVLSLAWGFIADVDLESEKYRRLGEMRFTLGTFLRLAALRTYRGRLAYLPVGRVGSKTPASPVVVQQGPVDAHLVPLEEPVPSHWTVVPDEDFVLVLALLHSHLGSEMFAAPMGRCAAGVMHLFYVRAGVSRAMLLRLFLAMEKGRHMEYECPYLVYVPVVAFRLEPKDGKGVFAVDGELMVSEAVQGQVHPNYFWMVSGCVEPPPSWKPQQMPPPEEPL

[11] = biological target: T1, Sphingosine kinase 2 (Homo sapiens, UniProt Q9NRA0); test: Inhibition of GST-tagged full length human recombinant SPHK2 expressed in baculovirus using sphingosine as substrate preincubated for 10 mins measured after 1 hr by ADP-quest assay
T1 sequence (Q9NRA0 whole entry): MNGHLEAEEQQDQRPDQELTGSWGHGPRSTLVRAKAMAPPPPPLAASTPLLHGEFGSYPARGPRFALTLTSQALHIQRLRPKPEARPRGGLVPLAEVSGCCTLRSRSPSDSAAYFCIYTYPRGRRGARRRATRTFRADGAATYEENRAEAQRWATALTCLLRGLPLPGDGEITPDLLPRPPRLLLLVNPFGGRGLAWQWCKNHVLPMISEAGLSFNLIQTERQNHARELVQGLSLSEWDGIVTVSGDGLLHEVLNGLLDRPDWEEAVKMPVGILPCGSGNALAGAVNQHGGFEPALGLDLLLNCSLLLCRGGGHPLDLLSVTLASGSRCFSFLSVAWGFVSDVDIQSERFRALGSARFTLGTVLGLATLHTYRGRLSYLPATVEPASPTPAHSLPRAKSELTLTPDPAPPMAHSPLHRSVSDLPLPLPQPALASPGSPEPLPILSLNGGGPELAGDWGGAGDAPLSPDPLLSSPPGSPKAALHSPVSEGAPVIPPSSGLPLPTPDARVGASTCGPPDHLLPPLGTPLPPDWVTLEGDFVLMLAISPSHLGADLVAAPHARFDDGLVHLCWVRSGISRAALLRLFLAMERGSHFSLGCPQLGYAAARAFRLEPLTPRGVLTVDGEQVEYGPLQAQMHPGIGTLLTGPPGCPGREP
How it was run: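 Human recombinant SphK1 or SphK2 with sphingosine substrate and ATP, tested in 384-well format. Enzyme was preincubated with compound for 10 min, then the reaction ran at 28 °C for 1 h. ADP Quest reagents A and B were added for 30 min at room temperature. Fluorescence was read at Ex 530/Em 590 nm. Values are mean of n = 3 in triplicate.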

[12] = tested on: Mus musculus; test: Antiinflammatory activity in DSS- induced C57BL/6 mouse colitis model assessed as change in body weight at 5 to 10 mg/kg, ip after 7 days; type: functional, organism-based; how it was run: as §1

IC50 [10]: 4.36 µM | IC50 [11]: 2.17 µM
SMILES: COc1cccc(COc2ccc(/C=N/NC(=O)c3cc(O)c(O)c(O)c3)cc2)c1
Activity [1]: 17.1 g | Activity [2]: 17.5 g | Activity [3]: 53.04 mm | Activity [4]: 51.41 mm | Activity [5]: Active | Activity [6]: Active | Activity [7]: Active | inhibition [8]: Active | inhibition [9]: Active | Activity [12]: inactive
